Measurements reported in publication PMC10975593 (ACS Omega, 2024).
pIC50: −log10 of the molar value.

Tests used:
[1] = test system: A549 cancer cell line; assay: MTT assay; format: cell-based; settings: Homo sapiens, A549, 72 h
Procedure, shortened: (§1)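 A549 in DMEM and MCF-7 in RPMI, each with 10% heat-inactivated FBS, 1% penicillin/streptomycin and 2 mmol/L glutamine at 37 °C, 5% CO2. Seeded at 2000 (A549) or 10,000 (MCF-7) cells/well and attached 24 h. Then 72 h with test compound at varying concentrations. MTT (5 mg/mL stock) added for 4 h at 37 °C, formazan dissolved in DMSO, absorbance read at 450/540 nm. Triplicates in three separate experiments.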

[2] = test system: MCF-7 and A549 cancer cell lines; assay: MTT assay, range over both cell lines; format: cell-based; settings: read-out: IC50 values, range
Procedure, shortened: as §1

[3] = test system: Staphylococcus aureus; assay: Disc diffusion antimicrobial test; format: cell-based; settings: Staphylococcus aureus, 24 h, read-out: zone of inhibition (diameter of inhibition)
Procedure, shortened: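 Disc diffusion on nutrient agar, test compound at 100 μg/mL with DMSO as solvent. Plates incubated at 37 °C for 24 h after inoculation, then zone of inhibition measured and compared with standards. Controls were DMSO, amoxicillin, ciprofloxacin and tetracycline.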

[4] = test system: Fibro cell line; assay: % inhibition on normal cell line; format: cell-based
[5] = test system: HS 578T; assay: NCI 60-cell line screen; format: cell-based, human
[6] = test system: SF-539; assay: NCI 60-cell line screen; format: cell-based, human
Procedure, shortened: (§2)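 Test compounds were submitted to the National Cancer Institute and run under NCI's standard 60-cell-line protocols. Read-outs were taken from percent-growth versus log-concentration curves.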

[7] = test system: U251; assay: NCI 60-cell line screen; format: cell-based, human
Procedure, shortened: as §2

[8] = test system: HCT-15; assay: NCI 60-cell line screen; format: cell-based, human
[9] = test system: HT29; assay: NCI 60-cell line screen; format: cell-based, human
[10] = test system: SW-620; assay: NCI 60-cell line screen; format: cell-based, human
Procedure, shortened: as §2

[11] = test system: K-562; assay: NCI 60-cell line screen; format: cell-based, human
[12] = test system: LOX IMVI; assay: NCI 60-cell line screen; format: cell-based, human
[13] = test system: M14; assay: NCI 60-cell line screen; format: cell-based, human
[14] = test system: EKVX; assay: NCI 60-cell line screen; format: cell-based, human
[15] = test system: HOP-62; assay: NCI 60-cell line screen; format: cell-based, human
[16] = test system: HOP-92; assay: NCI 60-cell line screen; format: cell-based, human
[17] = test system: OVCAR-4; assay: NCI 60-cell line screen; format: cell-based, human
[18] = test system: SK-OV-3; assay: NCI 60-cell line screen; format: cell-based, human
Procedure, shortened: as §2

[19] = test system: DU-145; assay: NCI 60-cell line screen; format: cell-based, human
[20] = test system: A498; assay: NCI 60-cell line screen; format: cell-based, human
[21] = test system: ACHN; assay: NCI 60-cell line screen; format: cell-based, human
[22] = test system: CAKI-1; assay: NCI 60-cell line screen; format: cell-based, human
[23] = test system: SN12C; assay: NCI 60-cell line screen; format: cell-based, human
Procedure, shortened: as §2

[24] = test system: UO-31; assay: NCI 60-cell line screen; format: cell-based, human
Procedure, shortened: as §2

[25] = test system: HL-60(TB); assay: cells; settings: Homo sapiens

Work on `O=C(CNc1ccc([N+](=O)[O-])cc1)Nc1nc2ccccc2s1` [OMS5, N-(1,3-benzothiazol-2-yl)-2-(4-nitroanilino)acetamide] yielded a pIC50 [1] of 4.21, an inhibition at 100 µM ([1]; read-out: experimental % of inhibition on A549 cancer cell line) of 64.2% and a pIC50 [2] of 4.21 to 4.66. For the same compound, the zone of inhibition at 100 µg/mL [3] was 0 mm, the inhibition at 10 µM ([4]; read-out: %inhibition at 10 μM) was 57.9% and the inhibition at 100 µM ([4]; read-out: %inhibition at 100 μM) was 67.1%. For the same compound, the TGI ([5]; HS 578T, breast cancer) was 5600 nM, the GI50 ([5]; Homo sapiens, Hs-578T) was 1600 nM and the pIC50 ([5]; Homo sapiens, Hs-578T) was 5.23. It also gave a CC50 ([5]; Homo sapiens, Hs-578T, read-out: LC50) of 93300 nM, a GI50 ([6]; Homo sapiens, SF-539) of 500 nM and a pIC50 ([6]; Homo sapiens, SF-539) of 5.85. It also gave a CC50 ([6]; Homo sapiens, SF-539, read-out: LC50) of 6500 nM, a TGI ([6]; SF-539, CNS cancer) of 2100 nM and a GI50 ([7]; Homo sapiens, U-251) of 900 nM. The pIC50 ([7]; Homo sapiens, U-251) was 5.77, the CC50 ([7]; Homo sapiens, U-251, read-out: LC50) was 41700 nM and the TGI ([7]; U251, CNS cancer) was 12000 nM. It also gave a TGI ([8]; HCT-15, colon cancer) of 3700 nM, a GI50 ([8]; Homo sapiens, HCT-15) of 500 nM and a pIC50 ([8]; Homo sapiens, HCT-15) of 6.15. The CC50 ([8]; Homo sapiens, HCT-15, read-out: LC50) was 28800 nM, the TGI ([9]; HT29, colon cancer) was 2100 nM and the GI50 ([9]; Homo sapiens, HT-29) was 500 nM. For the same compound, the pIC50 ([9]; Homo sapiens, HT-29) was 6.15, the CC50 ([9]; Homo sapiens, HT-29, read-out: LC50) was 8100 nM and the GI50 ([10]; Homo sapiens, SW-620) was 500 nM. It also gave a pIC50 ([10]; Homo sapiens, SW-620) of 6.15, a CC50 ([10]; Homo sapiens, SW-620, read-out: LC50) of 43700 nM and a TGI ([10]; SW-620, colon cancer) of 7200 nM. For the same compound, the GI50 ([11]; Homo sapiens, K562) was 500 nM, the pIC50 ([11]; Homo sapiens, K562) was 6.22 and the CC50 ([11]; Homo sapiens, K562, read-out: LC50) was over 100000 nM. The TGI ([11]; K-562, leukemia) was 100000 nM, the GI50 ([12]; Homo sapiens) was 600 nM and the pIC50 ([12]; Homo sapiens) was 6.00. For the same compound, the CC50 ([12]; Homo sapiens, read-out: LC50) was 8700 nM, the TGI ([12]; melanoma) was 2600 nM and the GI50 ([13]; Homo sapiens, M14) was 900 nM. The pIC50 ([13]; Homo sapiens, M14) was 5.85, the CC50 ([13]; Homo sapiens, M14, read-out: LC50) was 6500 nM and the TGI ([13]; M14, melanoma) was 2500 nM. The GI50 ([14]; Homo sapiens) was 1100 nM, the pIC50 ([14]; Homo sapiens) was 5.60 and the CC50 ([14]; Homo sapiens, read-out: LC50) was 26900 nM. For the same compound, the TGI ([14]; non-small cell lung cancer) was 4200 nM, the TGI ([15]; HOP-62, non-small cell lung cancer) was 4900 nM and the GI50 ([15]; Homo sapiens, HOP-62) was 1200 nM. The pIC50 ([15]; Homo sapiens, HOP-62) was 5.52, the CC50 ([15]; Homo sapiens, HOP-62, read-out: LC50) was 25100 nM and the TGI ([16]; HOP-92, non-small cell lung cancer) was 10000 nM. The GI50 ([16]; Homo sapiens, HOP-92) was 2300 nM, the pIC50 ([16]; Homo sapiens, HOP-92) was 4.92 and the CC50 ([16]; Homo sapiens, HOP-92, read-out: LC50) was 63100 nM. The GI50 ([17]; Homo sapiens, OVCAR-4) was 1000 nM, the pIC50 ([17]; Homo sapiens, OVCAR-4) was 5.52 and the CC50 ([17]; Homo sapiens, OVCAR-4, read-out: LC50) was 40700 nM. It also gave a TGI ([17]; OVCAR-4, ovarian cancer) of 5100 nM, a GI50 ([18]; Homo sapiens, SK-OV-3) of 1300 nM and a pIC50 ([18]; Homo sapiens, SK-OV-3) of 5.28. It also gave a CC50 ([18]; Homo sapiens, SK-OV-3, read-out: LC50) of over 100000 nM, a TGI ([18]; SK-OV-3, ovarian cancer) of 6800 nM and a TGI ([19]; DU-145, prostate cancer) of 12000 nM. It also gave a GI50 ([19]; Homo sapiens, DU-145) of 800 nM, a pIC50 ([19]; Homo sapiens, DU-145) of 5.74 and a CC50 ([19]; Homo sapiens, DU-145, read-out: LC50) of 52500 nM. The TGI ([20]; A498, renal cancer) was 6500 nM, the GI50 ([20]; Homo sapiens, A498) was 1400 nM and the pIC50 ([20]; Homo sapiens, A498) was 5.14. For the same compound, the CC50 ([20]; Homo sapiens, A498, read-out: LC50) was 28800 nM, the GI50 ([21]; Homo sapiens) was 400 nM and the pIC50 ([21]; Homo sapiens) was 6.10. It also gave a CC50 ([21]; Homo sapiens, read-out: LC50) of 33100 nM, a TGI ([21]; renal cancer) of 8500 nM and a TGI ([22]; CAKI-1, renal cancer) of 9500 nM. The GI50 ([22]; Homo sapiens, CAKI-1) was 400 nM, the pIC50 ([22]; Homo sapiens, CAKI-1) was 6.05 and the CC50 ([22]; Homo sapiens, CAKI-1, read-out: LC50) was 32400 nM. It also gave a GI50 ([23]; Homo sapiens) of 600 nM, a pIC50 ([23]; Homo sapiens) of 5.82 and a CC50 ([23]; Homo sapiens, read-out: LC50) of 57500 nM. For the same compound, the TGI ([23]; renal cancer) was 4900 nM, the GI50 ([24]; Homo sapiens, UO-31) was 500 nM and the pIC50 ([24]; Homo sapiens, UO-31) was 5.89. For the same compound, the CC50 ([24]; Homo sapiens, UO-31, read-out: LC50) was 26900 nM, the TGI ([24]; UO-31, renal cancer) was 3800 nM and the GI50 ([25]; HL-60) was 800 nM. It also gave a pIC50 ([25]; HL-60) of 5.60 and a CC50 ([25]; HL-60, read-out: LC50) of over 100000 nM.
